Assay [1] can be described thus: Her2 expression decrease, cell viability multiplex – SKBR3 breast tumor cells, AlphaScreen, ATP viability, primary screen (AID 461;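 active = Her2 level under about 52% in both replicate screens, with viability over 70% of control, limit read from the data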;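 as to Her2 level: lower value means less Her2 protein in the cells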;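 as to viability: percent of carrier control wells set as 100% viability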). The settings on record: SKBR3 Her2 protein level, 18-24 h, measured here: SKBR3 viability, ATP luminescence, at 10 µM. (Alpha assays give light when donor and acceptor beads are brought close together.)
Assay [2] has as its target Receptor tyrosine-protein kinase erbB-2 (Homo sapiens) (UniProt P04626). The assay is described as above. The following applies: 18-24 h, at 10 µM, stronger effect = lower value.
Assay [3] can be described thus: reduced viability of SK-BR-3 breast cancer cells – cell-based, 24 h, human, pilot screen (AID 572;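 active = viability at or below 10% of carrier control in both of two separate runs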;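 also: compound exposure lasted between 18 and 24 h rather than exactly 24 h; 100% = carrier-treated control wells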). The following applies: SK-BR-3 viability, CellTiter-Glo luminescence, at 10 µM, stronger effect = lower value. (Cellular ATP, detected with luciferase, serves as a proxy for viable cell number.)
Assay [4] is described as follows: HUVEC growth inhibition – cell-based, human, primary screen (AID 575).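 Also: 100% = median of untreated cell wells with 0.1% DMSO on each plate.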 The settings on record: HUVEC proliferation, CellTiter-Glo luminescence, 72 h; at 10 µM; stronger effect = lower value. In a few lines:
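Material: primary human umbilical vein endothelial cells / Schedule: 72 h exposure, 37 °C, 5% CO2, 30 min RT equilibration / Signal: ATP-based CellTiter-Glo luminescent read / Read-out basis: percent of median DMSO-control luminescence / Control set: 32 DMSO-only cell-control wells (high), 32 MePR drug-control wells (low) per plate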

Assay [5] in a line: H69AR cell proliferation blockers – human, duplicate replicates, primary screen (AID 580;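 active = viability at or under a set limit in both replicates, limit being median viability minus 3 SD, cut at about 48% in these data, passing the limit was not always enough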;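 also: 100% = mean luminescence of untreated wells and 0% = no signal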). The following applies: H69AR lung tumor cells viability, ATP luminescence, 72 h; at 10 µM; stronger effect = lower value.
Assay [6] in a line: MRP1 drug-resistance reversers in H69AR cells – cell-based, doxorubicin co-treatment, pilot screen (AID 601;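 active = viability loss from added drug above about 55%, and viability with drug at most 40%, in both replicates, limit read from the data, passing the limit was not always enough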). The settings on record: CellTiter-Glo, 72 h, at 10 µM; for differential viability (reversal): stronger effect = higher value.
The nature of assay [7]: yeast transport mutant growth inhibition pilot in 384-well plates, post-Golgi transport modulator project (AID 636; in the data active = inhibition above about 31%). The settings on record: absorbance 615 nm, about 18 h, stronger effect = higher value.
Assay [8] can be described thus: growth suppression of yeast trafficking mutant, preliminary HTS, modulators of trafficking downstream of Golgi apparatus project, 1536-format plate, OD 615 nm (AID 637; in the data active = inhibition above about 30%). The settings on record: yeast transport mutant growth, absorbance 615 nm, 18 h; stronger effect = higher value.
The mark [9] stands for this setting: H69AR cells + 2 uM doxorubicin, measured here: viability with 2 uM doxorubicin, stronger effect = lower value.
[10] abbreviates: H69AR cells, compound alone cytotoxicity.

Molecules are shown by their SMILES. Active and inactive are the calls of the source.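 The calls were made as follows, unless noted: active = viability at or below 30% in both replicate assays; inconclusive = viability at or below 30% in just one of the two assays; inactive = the rest.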

By viability is commonly meant a read-out of living cells in per cent, often relative to untreated cells. In general, inhibition refers to the relative decrease from the control value, in per cent.

Receptor tyrosine-protein kinase erbB-2 (Homo sapiens), sequence (P04626 whole entry, looked up): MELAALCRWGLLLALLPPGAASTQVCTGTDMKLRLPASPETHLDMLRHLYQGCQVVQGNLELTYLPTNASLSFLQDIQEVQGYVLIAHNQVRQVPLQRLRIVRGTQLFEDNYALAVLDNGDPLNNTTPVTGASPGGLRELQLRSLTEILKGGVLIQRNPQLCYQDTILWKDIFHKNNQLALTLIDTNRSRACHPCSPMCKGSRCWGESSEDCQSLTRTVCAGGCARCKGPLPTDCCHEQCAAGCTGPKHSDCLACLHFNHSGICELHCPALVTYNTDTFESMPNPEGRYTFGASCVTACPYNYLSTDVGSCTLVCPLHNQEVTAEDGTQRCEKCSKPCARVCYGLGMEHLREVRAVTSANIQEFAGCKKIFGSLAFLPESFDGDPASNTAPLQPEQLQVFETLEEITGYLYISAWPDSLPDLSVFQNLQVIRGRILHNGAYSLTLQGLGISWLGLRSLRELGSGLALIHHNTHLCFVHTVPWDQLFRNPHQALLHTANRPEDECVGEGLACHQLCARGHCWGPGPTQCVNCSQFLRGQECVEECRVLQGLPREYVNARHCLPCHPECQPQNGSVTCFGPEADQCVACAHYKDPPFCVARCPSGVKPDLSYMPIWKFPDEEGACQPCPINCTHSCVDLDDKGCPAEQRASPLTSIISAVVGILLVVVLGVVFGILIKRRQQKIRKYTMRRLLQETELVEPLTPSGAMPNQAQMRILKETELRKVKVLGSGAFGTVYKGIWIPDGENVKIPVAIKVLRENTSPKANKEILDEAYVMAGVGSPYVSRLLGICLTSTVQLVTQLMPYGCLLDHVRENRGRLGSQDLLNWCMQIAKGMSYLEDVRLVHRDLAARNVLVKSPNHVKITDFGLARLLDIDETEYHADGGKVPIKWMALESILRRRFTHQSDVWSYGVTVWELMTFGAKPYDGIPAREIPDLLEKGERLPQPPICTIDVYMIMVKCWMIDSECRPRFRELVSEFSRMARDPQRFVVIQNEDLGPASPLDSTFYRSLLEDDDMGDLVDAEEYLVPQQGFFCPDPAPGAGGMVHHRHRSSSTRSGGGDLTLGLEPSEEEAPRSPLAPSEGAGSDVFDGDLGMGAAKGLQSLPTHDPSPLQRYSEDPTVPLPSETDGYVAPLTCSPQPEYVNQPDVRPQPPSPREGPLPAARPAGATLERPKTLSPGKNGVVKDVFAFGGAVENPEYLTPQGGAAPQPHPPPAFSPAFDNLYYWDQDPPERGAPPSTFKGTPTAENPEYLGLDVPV

Regarding `Cc1cc(C)n(S(=O)(=O)Cc2ccccc2)n1`, the viability is 102% in assay [1]; 102% (inactive) in assay [3]; 97.4% (inactive) in assay [4]; 92.2% (inactive) in assay [5]; 92.4% in assay [6] (setting [9]); 92.2% in assay [6] (setting [10]). Moreover, in assay [2], the Her2 level is 135% (inactive). The differential viability (reversal) in assay [6] (H69AR cells + 2 uM doxorubicin) was -0.205% (inactive). For the same compound, the inhibition is -6.32% (inactive) in assay [7] and 4.59% (inactive) in assay [8].
As to `COc1ccc2c(C(F)(F)F)cc(=O)oc2c1C`, the viability in assay [1] was 92%; in assay [3], 92% (inactive); in assay [4], 110% (inactive); in assay [5] it was 99.8% (inactive); in assay [6] (setting [9]) it was 93.3%; in assay [6] (setting [10]), 99.8%. Further, in assay [2], the Her2 level is 99.5% (inactive). Besides, the differential viability (reversal) in assay [6] (H69AR cells + 2 uM doxorubicin) was 6.5% (inactive). In addition, the inhibition in assay [7] was -4.67% (inactive); in assay [8], 9.68% (inactive).
Regarding `CCCCSCCCNC(=O)CS(=O)Cc1nc(-c2cccc(C)c2)oc1C` (stereo not given), the viability in assay [1] is 98.5%; in assay [3], 98.5% (inactive); in assay [4] it was 91.9% (inactive); in assay [5] it was 87.5% (inactive); in assay [6] (setting [9]), 91.2%; in assay [6] (setting [10]), 87.5%. In addition, in assay [2], the Her2 level is 76% (inactive). Besides, the differential viability (reversal) in assay [6] (H69AR cells + 2 uM doxorubicin) is -3.76% (inactive). In addition, the inhibition in assay [7] is -1.58% (inactive); in assay [8] it was -1% (inactive).
For the compound `COC(=O)Cc1csc(N)n1`, the viability in assay [1] was 95%; in assay [3], 95% (inactive); in assay [4], 90.1% (inactive); in assay [5] it was 93% (inactive); in assay [6] (setting [9]), 88.2%; in assay [6] (setting [10]), 93%. The Her2 level in assay [2] is 82.5% (inactive). Besides, the differential viability (reversal) in assay [6] (H69AR cells + 2 uM doxorubicin) is 4.79% (inactive). Besides, the results for the inhibition in assay [7] and in assay [8] were 0.92% (inactive) and -3.27% (inactive), respectively.
For `CCOC(=O)c1[nH]c(C)c(C(=O)Nc2ccc(C)c(Cl)c2)c1C`, the viability is 94% in assay [1]; 94% (inactive) in assay [3]; 61.4% (inactive) in assay [4]; 28.6% (active) in assay [5]; 57.6% in assay [6] (setting [9]); 28.6% in assay [6] (setting [10]). In addition, the Her2 level in assay [2] was 88% (inactive). Also, the differential viability (reversal) in assay [6] (H69AR cells + 2 uM doxorubicin) was -29% (inactive). In addition, the inhibition in assay [7] is -5.53% (inactive); in assay [8], -2.7% (inactive).
In the case of `CC(=O)Nc1ccc(Cl)cc1C(=O)O`, the viability in assay [1] was 96.5%; in assay [3] it was 96.5% (inactive); in assay [4], 85.8% (inactive); in assay [5] it was 106% (inactive); in assay [6] (setting [9]) it was 95.3%; in assay [6] (setting [10]), 106%. In addition, the Her2 level in assay [2] is 97.5% (inactive). Further, the differential viability (reversal) in assay [6] (H69AR cells + 2 uM doxorubicin) is 10.4% (inactive). Moreover, the inhibition in assay [7] is -5.87% (inactive); in assay [8], -1.29% (inactive).
In the case of `c1ccc(-n2nnnc2OCCOc2nnnn2-c2ccccc2)cc1`, the viability in assay [1] was 92%; in assay [3], 92% (inactive); in assay [4], 82.2% (inactive); in assay [5] it was 80.4% (inactive); in assay [6] (setting [9]), 86.5%; in assay [6] (setting [10]), 80.4%. Further, the Her2 level in assay [2] is 106% (inactive). The differential viability (reversal) in assay [6] (H69AR cells + 2 uM doxorubicin) was -6.12% (inactive). In addition, the inhibition was -2.24% (inactive) in assay [7] and 9.18% (inactive) in assay [8].
`Cn1c(SCCN2CCCCC2)nnc1-c1ccccc1Br`: the viability in assay [1] was 94.5%; in assay [3], 94.5% (inactive); in assay [4], 105% (inactive); in assay [5] it was 105% (inactive); in assay [6] (setting [9]), 95.3%; in assay [6] (setting [10]) it was 105%. For the same compound, the Her2 level in assay [2] is 95.5% (inactive). For the same compound, the differential viability (reversal) in assay [6] (H69AR cells + 2 uM doxorubicin) is 9.74% (inactive). Moreover, the results for the inhibition in assay [7] and in assay [8] were -4.4% (inactive) and 5.48% (inactive), respectively.
With `c1ccc(-c2noc(C3CCCCC3)n2)nc1`, the viability in assay [1] was 91%; in assay [3], 91% (inactive); in assay [4], 114% (inactive); in assay [5], 102% (inactive); in assay [6] (setting [9]), 90.4%; in assay [6] (setting [10]), 102%. Moreover, the Her2 level in assay [2] was 96.5% (inactive). For the same compound, the differential viability (reversal) in assay [6] (H69AR cells + 2 uM doxorubicin) is 11.2% (inactive). Also, the results for the inhibition in assay [7] and in assay [8] were 0.82% (inactive) and -2.7% (inactive), respectively.
For `COc1ccc(C2CC(=O)c3c(C)nc(N4CCN(c5ccccc5)CC4)nc3C2)cc1` (stereo not given), the viability in assay [1] is 90%; in assay [3], 90% (inactive); in assay [4], 98.5% (inactive); in assay [5], 97.3% (inactive); in assay [6] (setting [9]), 78.3%; in assay [6] (setting [10]) it was 97.3%. Moreover, in assay [2], the Her2 level was 88% (inactive). Moreover, the differential viability (reversal) in assay [6] (H69AR cells + 2 uM doxorubicin) was 19% (inactive). For the same compound, the inhibition in assay [7] is 0.79% (inactive); in assay [8], -5.9% (inactive).
Consider `O=C(Nc1ccccc1C(F)(F)F)c1cc(S(=O)(=O)N2CCOCC2)ccc1F`, for which the viability is 96.5% in assay [1]; 96.5% (inactive) in assay [3]; 102% (inactive) in assay [4]; 90.4% (inactive) in assay [5]; 81.5% in assay [6] (setting [9]); 90.4% in assay [6] (setting [10]). The Her2 level in assay [2] is 91.5% (inactive). Further, the differential viability (reversal) in assay [6] (H69AR cells + 2 uM doxorubicin) is 8.93% (inactive). Also, the inhibition in assay [7] was -6.49% (inactive); in assay [8], 1.43% (inactive).
Regarding `CCN(CC)c1nc2nonc2nc1N(CC)CC`, the viability in assay [1] is 101%; in assay [3], 101% (inactive); in assay [4] it was 110% (inactive); in assay [5], 104% (inactive); in assay [6] (setting [9]), 99.2%; in assay [6] (setting [10]), 104%. Further, in assay [2], the Her2 level is 92% (inactive). In assay [6] (H69AR cells + 2 uM doxorubicin), the differential viability (reversal) was 4.4% (inactive). In addition, the inhibition in assay [7] was -6.53% (inactive); in assay [8], 3.17% (inactive).
Consider `CCOc1cc(-c2nc(-c3ccc(C)nc3OCC)no2)cc(OCC)c1OCC`, for which the viability is 91.5% in assay [1]; 91.5% (inactive) in assay [3]; 82.2% (inactive) in assay [4]; 94.8% (inactive) in assay [5]; 98% in assay [6] (setting [9]); 94.8% in assay [6] (setting [10]). Further, in assay [2], the Her2 level was 108% (inactive). Also, the differential viability (reversal) in assay [6] (H69AR cells + 2 uM doxorubicin) is -3.25% (inactive). Further, the inhibition in assay [7] is 2% (inactive); in assay [8], 3.44% (inactive).
As to `O=S1(=O)N=C(Nc2nc3c(s2)CCCC3)c2ccccc21`, the viability was 82% in assay [1]; 82% (inactive) in assay [3]; 85.4% (inactive) in assay [4]; 78.9% (inactive) in assay [5]; 82.7% in assay [6] (setting [9]); 78.9% in assay [6] (setting [10]). The Her2 level in assay [2] was 112% (inactive). In assay [6] (H69AR cells + 2 uM doxorubicin), the differential viability (reversal) was -3.82% (inactive). Further, the figures for the inhibition in assay [7] and in assay [8] were 0.93% (inactive) and -7.62% (inactive), respectively.

These data come from PubChem BioAssay.
